Data on two compounds can be found in ChEMBL document CHEMBL1671676, “In vitro activity of nemonoxacin, a novel nonfluorinated quinolone, against 2,440 clinical isolates” (2009).

Each structure is given as a SMILES string. ≈ marks a conversion by molar mass, not a printed value. Some results are limits rather than exact numbers.

Holding throughout (type): functional
For test [1], the system named is Acinetobacter baumannii. Briefly: Antibacterial activity against Acinetobacter baumannii assessed as percent cumulative susceptible isolates at minimum inhibitory concentration of 0.06 ug/ml by CLSI broth microdilution method. More on the design: scale not given: the % may be the effect or the level left. For orientation: In broth dilution the organism is exposed to a series of concentrations in liquid medium.

Test [2] concerns Staphylococcus aureus. Briefly: Antibacterial activity against community-associated methicillin-resistant Staphylococcus aureus assessed as percent cumulative susceptible isolates at minimum inhibitory concentration of 1 ug/ml by CLSI broth microdilution method. More on the design: scale not given: the % may be the effect or the level left.
In test [3] the test system is Streptococcus pneumoniae. Briefly: Antibacterial activity against penicillin-resistant Streptococcus pneumoniae assessed as percent cumulative susceptible isolates at minimum inhibitory concentration of 0.5 ug/ml by CLSI broth microdilution method. More on the design: scale not given: the % may be the effect or the level left.
Test [4] deals with Staphylococcus epidermidis. Description: Antibacterial activity against methicillin-resistant Staphylococcus epidermidis assessed as percent cumulative susceptible isolates at minimum inhibitory concentration of 4 ug/ml by CLSI broth microdilution method. More on the design: scale not given: the % may be the effect or the level left.
In test [5] the test system is Stenotrophomonas maltophilia. Description: Antibacterial activity against Stenotrophomonas maltophilia assessed as percent cumulative susceptible isolates at minimum inhibitory concentration of 0.5 ug/ml by CLSI broth microdilution method. More on the design: scale not given: the % may be the effect or the level left.
In test [6] the test system is Pseudomonas aeruginosa. Description: Antibacterial activity against Pseudomonas aeruginosa assessed as percent cumulative susceptible isolates at minimum inhibitory concentration of 0.06 ug/ml by CLSI broth microdilution method. More on the design: scale not given: the % may be the effect or the level left.
Test [7] concerns Streptococcus pneumoniae. Description: Antibacterial activity against Streptococcus pneumoniae assessed as percent cumulative susceptible isolates at minimum inhibitory concentration of 0.5 ug/ml by CLSI broth microdilution method. More on the design: scale not given: the % may be the effect or the level left.
Test [8] deals with Staphylococcus aureus. Briefly: Antibacterial activity against non-levofloxacin susceptible Staphylococcus aureus assessed as percent cumulative susceptible isolates at minimum inhibitory concentration of 0.5 ug/ml by CLSI broth microdilution method. More on the design: scale not given: the % may be the effect or the level left.
Test [9] has as its system Staphylococcus aureus. Description: Antibacterial activity against hospital-associated methicillin-resistant Staphylococcus aureus assessed as percent cumulative susceptible isolates at minimum inhibitory concentration of […] by CLSI broth microdilution method. More on the design: scale not given: the % may be the effect or the level left.
The subject of test [10] is Klebsiella pneumoniae. Briefly: Antibacterial activity against Klebsiella pneumoniae assessed as percent cumulative susceptible isolates at minimum inhibitory concentration of 0.03 ug/ml by CLSI broth microdilution method. More on the design: scale not given: the % may be the effect or the level left.
For test [11], the system named is Staphylococcus aureus. Briefly: Antibacterial activity against methicillin-susceptible Staphylococcus aureus assessed as percent cumulative susceptible isolates at minimum inhibitory concentration of 0.03 ug/ml by CLSI broth microdilution method. More on the design: scale not given: the % may be the effect or the level left.
Test [12] concerns Staphylococcus epidermidis. Briefly: Antibacterial activity against methicillin-resistant Staphylococcus epidermidis assessed as percent cumulative susceptible isolates at minimum inhibitory concentration of […] by CLSI broth microdilution method. More on the design: scale not given: the % may be the effect or the level left.
Test [13] deals with Enterococcus faecium. Description: Antibacterial activity against Enterococcus faecium assessed as percent cumulative susceptible isolates at minimum inhibitory concentration of 64 ug/ml by CLSI broth microdilution method. More on the design: scale not given: the % may be the effect or the level left.
Test [14] relates to Klebsiella oxytoca. Briefly: Antibacterial activity against Klebsiella oxytoca assessed as percent cumulative susceptible isolates at minimum inhibitory concentration of 0.5 ug/ml by CLSI broth microdilution method. More on the design: scale not given: the % may be the effect or the level left. In a few lines: (§1)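 Clinical isolates tested by CLSI broth microdilution using 96-well panels of doubling drug dilutions in cation-adjusted Mueller-Hinton broth with 5% lysed horse blood. MIC was read from these panels. Panel quality control used CLSI ATCC strains, including S. pneumoniae 49619, S. aureus 29213, E. faecalis 29212 and E. coli 25922. Cumulative percentages of isolates were tabulated at each MIC.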

In test [15] the test system is Escherichia coli. Description: Antibacterial activity against Escherichia coli assessed as percent cumulative susceptible isolates at minimum inhibitory concentration of 2 ug/ml by CLSI broth microdilution method. More on the design: scale not given: the % may be the effect or the level left.
In test [16] the test system is Stenotrophomonas maltophilia. Description: Antibacterial activity against Stenotrophomonas maltophilia assessed as percent cumulative susceptible isolates at minimum inhibitory concentration of 32 ug/ml by CLSI broth microdilution method. More on the design: scale not given: the % may be the effect or the level left.
The test system of test [17] is Escherichia coli. Briefly: Antibacterial activity against Escherichia coli assessed as percent cumulative susceptible isolates at minimum inhibitory concentration of 0.03 ug/ml by CLSI broth microdilution method. More on the design: scale not given: the % may be the effect or the level left.
For test [18], the system named is Staphylococcus aureus. Briefly: Antibacterial activity against methicillin-resistant Staphylococcus aureus assessed as percent cumulative susceptible isolates at minimum inhibitory concentration of […] by CLSI broth microdilution method. More on the design: scale not given: the % may be the effect or the level left.
Test [19] has as its system Staphylococcus aureus. Briefly: Antibacterial activity against community-associated methicillin-resistant Staphylococcus aureus assessed as percent cumulative susceptible isolates at minimum inhibitory concentration of 0.06 ug/ml by CLSI broth microdilution method. More on the design: scale not given: the % may be the effect or the level left.
Test [20] deals with Staphylococcus aureus. Briefly: Antibacterial activity against Levofloxacin-susceptible Staphylococcus aureus assessed as percent cumulative susceptible isolates at minimum inhibitory concentration of 0.03 ug/ml by CLSI broth microdilution method. More on the design: scale not given: the % may be the effect or the level left.
Test [21] in a line: Ratio of fAUC (0 to 24 hrs) in in vitro PK/PD model at 750 mg to MIC for Staphylococcus epidermidis.
Test [22] relates to Staphylococcus aureus. Description: Antibacterial activity against methicillin-resistant Staphylococcus aureus assessed as percent cumulative susceptible isolates at minimum inhibitory concentration of 2 ug/ml by CLSI broth microdilution method. More on the design: scale not given: the % may be the effect or the level left.
Test [23] relates to Streptococcus pneumoniae. Briefly: Antibacterial activity against Streptococcus pneumoniae assessed as percent cumulative susceptible isolates at minimum inhibitory concentration of <=0.008 ug/ml by CLSI broth microdilution method. More on the design: scale not given: the % may be the effect or the level left.
For test [24], the system named is Staphylococcus aureus. Description: Antibacterial activity against non-levofloxacin susceptible Staphylococcus aureus assessed as percent cumulative susceptible isolates at minimum inhibitory concentration of 1 ug/ml by CLSI broth microdilution method. More on the design: scale not given: the % may be the effect or the level left.
Test [25] concerns Enterococcus faecium. Description: Antibacterial activity against Enterococcus faecium assessed as percent cumulative susceptible isolates at minimum inhibitory concentration of 8 ug/ml by CLSI broth microdilution method. More on the design: scale not given: the % may be the effect or the level left.
Test [26] concerns Enterobacter cloacae. Briefly: Antibacterial activity against Enterobacter cloacae assessed as percent cumulative susceptible isolates at minimum inhibitory concentration of 0.5 ug/ml by CLSI broth microdilution method. More on the design: scale not given: the % may be the effect or the level left.
Test [27] concerns Staphylococcus aureus. Description: Antibacterial activity against methicillin-susceptible Staphylococcus aureus by CLSI M7-A7 broth microdilution method. The method in brief:
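Broth microdilution per CLSI guidelines on clinical isolates, using panels of doubling drug dilutions in cation-adjusted Mueller-Hinton broth with 5% lysed horse blood. MIC read per CLSI, and cumulative percentage of isolates inhibited at each concentration tabulated.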

Test [28] relates to Stenotrophomonas maltophilia. Description: Antibacterial activity against Stenotrophomonas maltophilia by CLSI M7-A7 broth microdilution method.
Test [29] concerns Staphylococcus aureus. Briefly: Antibacterial activity against methicillin-resistant Staphylococcus aureus assessed as percent cumulative susceptible isolates at minimum inhibitory concentration of 0.03 ug/ml by CLSI broth microdilution method. More on the design: scale not given: the % may be the effect or the level left. In a few lines: as §1
Test [30] concerns Staphylococcus aureus. Description: Antibacterial activity against methicillin-resistant Staphylococcus aureus assessed as percent cumulative susceptible isolates at minimum inhibitory concentration of 0.06 ug/ml by CLSI broth microdilution method. More on the design: scale not given: the % may be the effect or the level left.
Test [31] has as its system Staphylococcus aureus. Description: Antibacterial activity against methicillin-susceptible Staphylococcus aureus assessed as percent cumulative susceptible isolates at minimum inhibitory concentration of <=0.008 ug/ml by CLSI broth microdilution method. More on the design: scale not given: the % may be the effect or the level left.
The subject of test [32] is Pseudomonas aeruginosa. Briefly: Antibacterial activity against Pseudomonas aeruginosa assessed as percent cumulative susceptible isolates at minimum inhibitory concentration of 64 ug/ml by CLSI broth microdilution method. More on the design: scale not given: the % may be the effect or the level left.
Test [33] relates to Enterococcus faecalis. Briefly: Antibacterial activity against Enterococcus faecalis assessed as percent cumulative susceptible isolates at minimum inhibitory concentration of 0.03 ug/ml by CLSI broth microdilution method. More on the design: scale not given: the % may be the effect or the level left.
The subject of test [34] is Staphylococcus epidermidis. Briefly: Antibacterial activity against methicillin-susceptible Staphylococcus epidermidis assessed as percent cumulative susceptible isolates at minimum inhibitory concentration of 1 ug/ml by CLSI broth microdilution method. More on the design: scale not given: the % may be the effect or the level left.
Test [35] deals with Staphylococcus aureus. Briefly: Antibacterial activity against non-levofloxacin susceptible Staphylococcus aureus assessed as percent cumulative susceptible isolates at minimum inhibitory concentration of 32 ug/ml by CLSI broth microdilution method. More on the design: scale not given: the % may be the effect or the level left.

For the compound `C[C@H]1COc2c(N3CCN(C)CC3)c(F)cc3c(=O)c(C(=O)O)cn1c23.C[C@H]1COc2c(N3CCN(C)CC3)c(F)cc3c(=O)c(C(=O)O)cn1c23.O` [LEVOFLOXACIN], the Activity in test [1] is on record as 6.7%; in test [2] it was 32%; in test [3], 53.1%; in [4] it was 11.1%; in [5], 7.7%; in test [6], 2.2%. Moreover, the Activity in test [7] came out at 69.3%.

Consider `COc1c(N2C[C@@H](C)C[C@H](N)C2)ccc2c(=O)c(C(=O)O)cn(C3CC3)c12` [NEMONOXACIN], for which the Activity in test [8] was 19%; in test [9] it was 2%; in [10], 1%; in test [11], 71.9%; in test [12], 11.1%; in [13], 84.2%. In addition, the Activity in test [14] was found to be 96.9%; in test [15], 75.5%; in test [16], 92.3%; in test [17], 1.5%; in test [18] it was 4.7%; in [19], 28%. Moreover, the Activity in test [20] amounted to 78.3%; in test [22], 37.8%; in [23] it was 19.2%; in test [24], 30.6%; in test [25], 44.7%; in test [26], 90.3%. Besides, the Activity was determined as 6.3% in test [29]; 6.3% in [30]; 5.6% in test [31]; 95.6% in test [32]; 2.5% in test [33]; 95.3% in test [34]. Further, the Activity in test [35] amounted to 98%. In addition, in test [21], the RatioAUC/MIC amounted to 98. Further, the MIC90 (in general, an inhibitory concentration at the 90% level, which refers to growth in some studies and to a panel of isolates in others) in test [27] is 0.12 µg/mL (≈ 0.323 µM); in test [28], at least 4 µg/mL.
